Source: PubChem BioAssay (The Scripps Research Institute Molecular Screening Center)
MBD2 DNA inh = inhibitors of MBD2 binding to methylated DNA, primary screen, biochemical, TR-FRET, DNA-binding domain, human. inhibition, % at 4.4 µM. MBD2 binding to methylated oligonucleotide. actives 0.31% (n = 370,000). AID 686964, 2013; in the data active means inhibition above about 13%
UHRF1 binding = UHRF1 methylated DNA binding inhibitors, primary screen, counter-screen for MBD2 inhibitor project, biochemical, TR-FRET, human UHRF1, single concentration; E3 ubiquitin-protein ligase UHRF1 (Homo sapiens), Q96T88; AID 687016, 2013; actives 0.75% (n = 370,000); inhibition, % at 4.4 µM; UHRF1 binding to methylated oligo; in the data active means inhibition above about 21%;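 further: UHRF1 SRA domain binding a hemimethylated CpG hairpin DNA probe; 0% = median of test compound wells and 100% = reference inhibitor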
TDP2 absorb = human TDP2 enzyme inhibitors, primary screen, biochemical, epi absorbance, recombinant enzyme; AID 720702, 2013; Tyrosyl-DNA phosphodiesterase 2 (Homo sapiens), O95551; inhibition, % at 12.8 µM; actives 0.34% (n = 370,000); T5PNP hydrolysis, p-nitrophenol absorbance 415 nm;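 active means inhibition above the mean of all tested compounds plus 3 SD, set per campaign, cut at about 25% in these data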;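 further: 0% = DMSO with enzyme and 100% = buffer with substrate but no TDP2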
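Incubation: 2 h at 37 °C; Test system: recombinant human TDP2; Quantity: enzyme 120 nM; Read-out basis: percent inhibition; Medium: 50 mM Tris-HCl pH 7.5 with Mg2+, KCl, DTT, BSA; Repeats: single replicate; Compound: 12.8 µM single point, 1% DMSO; Signal: epi absorbance; Reagent: 5 mM T5PNP chromogenic substrate; Benchmarks: no-enzyme high, DMSO-plus-enzyme low.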
Rin1 Abl inh = inhibitors of Rin1-Abl protein binding, primary screen, biochemical, TR-FRET. Tyrosine-protein kinase ABL1 (Homo sapiens) + Ras and Rab interactor 1 (Homo sapiens), …. inhibition, % at 7.35 µM. actives 0.4% (n = 360,000); in the data active means inhibition above about 5%, passing the limit was not always enough
Target sequence (P00519 whole entry, looked up): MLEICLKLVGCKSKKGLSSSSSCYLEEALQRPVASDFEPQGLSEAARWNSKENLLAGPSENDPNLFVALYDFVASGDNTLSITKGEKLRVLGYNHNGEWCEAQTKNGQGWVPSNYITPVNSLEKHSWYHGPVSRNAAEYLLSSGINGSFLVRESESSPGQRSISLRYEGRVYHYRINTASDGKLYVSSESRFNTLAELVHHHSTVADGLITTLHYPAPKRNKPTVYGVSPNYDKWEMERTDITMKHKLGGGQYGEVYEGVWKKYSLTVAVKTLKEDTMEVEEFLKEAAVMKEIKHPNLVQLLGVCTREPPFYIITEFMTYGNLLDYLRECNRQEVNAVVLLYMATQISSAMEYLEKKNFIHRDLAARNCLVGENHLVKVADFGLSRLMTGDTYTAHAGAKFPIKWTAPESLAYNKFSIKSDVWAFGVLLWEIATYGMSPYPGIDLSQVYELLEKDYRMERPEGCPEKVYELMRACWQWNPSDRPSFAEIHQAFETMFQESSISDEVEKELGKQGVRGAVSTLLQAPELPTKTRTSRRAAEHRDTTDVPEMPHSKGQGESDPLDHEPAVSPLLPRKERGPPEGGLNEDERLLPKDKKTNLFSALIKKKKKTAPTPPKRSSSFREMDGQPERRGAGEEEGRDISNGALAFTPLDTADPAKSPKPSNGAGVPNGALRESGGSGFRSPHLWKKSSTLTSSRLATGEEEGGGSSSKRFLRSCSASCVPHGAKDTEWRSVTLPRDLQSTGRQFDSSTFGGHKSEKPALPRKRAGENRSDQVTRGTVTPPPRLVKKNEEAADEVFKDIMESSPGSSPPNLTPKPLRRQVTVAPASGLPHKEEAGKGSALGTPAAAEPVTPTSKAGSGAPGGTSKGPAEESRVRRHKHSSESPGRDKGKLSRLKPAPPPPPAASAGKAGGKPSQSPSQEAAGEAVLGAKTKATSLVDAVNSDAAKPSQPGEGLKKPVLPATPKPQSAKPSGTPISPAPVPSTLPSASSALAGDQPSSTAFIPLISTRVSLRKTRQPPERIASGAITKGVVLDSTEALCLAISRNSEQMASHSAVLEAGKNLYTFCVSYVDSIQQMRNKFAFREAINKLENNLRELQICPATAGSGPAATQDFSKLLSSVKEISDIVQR
Target sequence (Q13671 whole entry, looked up): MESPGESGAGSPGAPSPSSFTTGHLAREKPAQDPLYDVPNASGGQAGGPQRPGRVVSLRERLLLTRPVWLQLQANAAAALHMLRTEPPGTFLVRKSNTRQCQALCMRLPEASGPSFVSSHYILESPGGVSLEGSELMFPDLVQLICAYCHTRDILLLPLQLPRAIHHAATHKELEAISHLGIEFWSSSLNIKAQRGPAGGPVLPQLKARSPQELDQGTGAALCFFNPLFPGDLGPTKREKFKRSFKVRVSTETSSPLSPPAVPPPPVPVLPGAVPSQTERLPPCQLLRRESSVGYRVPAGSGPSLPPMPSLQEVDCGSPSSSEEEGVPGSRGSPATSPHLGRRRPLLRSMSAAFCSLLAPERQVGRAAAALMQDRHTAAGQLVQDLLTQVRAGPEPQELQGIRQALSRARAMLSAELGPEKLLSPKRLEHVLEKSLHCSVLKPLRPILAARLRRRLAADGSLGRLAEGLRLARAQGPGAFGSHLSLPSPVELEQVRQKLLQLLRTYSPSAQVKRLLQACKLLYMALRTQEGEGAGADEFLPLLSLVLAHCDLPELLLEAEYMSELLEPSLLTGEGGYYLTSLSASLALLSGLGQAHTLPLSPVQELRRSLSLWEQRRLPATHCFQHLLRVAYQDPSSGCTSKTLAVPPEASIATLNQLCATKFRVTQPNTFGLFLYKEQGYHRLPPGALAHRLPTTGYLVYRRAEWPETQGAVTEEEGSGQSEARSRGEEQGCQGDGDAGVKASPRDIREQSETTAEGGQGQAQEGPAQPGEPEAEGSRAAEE
LEDGF integ inh = blockers of LEDGF/p75-dependent integrase strand transfer – biochemical, TR-FRET, high throughput, primary screen; HIV-1 integrase (with human LEDGF/p75); TR-FRET IN-LEDGF/p75 DNA integration, Eu/Cy5; inhibition, % at 3.7 µM; actives 0.64% (n = 370,000);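 active means inhibition above the screen-wide mean plus 3 SD, cut at about 13% in these data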;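 further: signal is the Cy5 over europium emission ratio at 671 and 618 nm; 0% = plate median of compound wells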
* hit, by the source's call; / = no result shown. Sampled rows, rich in hits. Any-hit rate of the full collection: about 1.9%.

SMILES	MBD2 DNA inh	UHRF1 binding	TDP2 absorb	Rin1 Abl inh	LEDGF integ inh
Cc1ccc(C(=O)NCC(=O)OCN2C(=O)c3ccccc3C2=O)cc1C	0	1	-13	4	6
CCc1nnc(NC(=O)CN2CCN(C(=O)c3ccccc3)CC2)s1	12	24*	-6	0	0
COc1cccc(CNC(=O)c2ccc(CS(=O)(=O)Cc3ccccc3C)o2)c1	5	24*	-16	1	2
COc1cccc(/C=N/NC(=O)CCc2n[nH]c(=O)[nH]c2=O)c1O	-4	-4	-3	-2	-5
CC(C)C[C@@H](CN)NC(=O)c1nc[nH]c1C(=O)N[C@@H](C)C(=O)CNC[C@H](CC(C)C)NC(=O)c1nc[nH]c1C(=O)N[C@@H](CC(=O)O)C(=O)O	-2	5	5	1	-3
CC(=O)N1CCN(c2ccc(NCc3ccccc3)cc2)CC1	-5	-1	11	-2	12
COc1ccc(CCNCC(=O)Nc2c(C)cc(C)cc2C)cc1OC	4	21*	14	-3	0
COc1ccc2c(CC(=O)OCC(=O)Nc3ccc(C)cc3)coc2c1	1	2	1	3	6
Cc1c(Cl)c([N+](=O)[O-])nn1CCCC(=O)N1CCN(c2ccccc2)CC1	-4	31*	5	1	1
O=C(N/N=C/c1ccc(F)cc1)c1ccccc1	-4	27*	3	2	-5
CC1=NOC(=O)/C1=C\c1ccc(-c2cccc(Cl)c2)o1	/	/	/	-1	/
CCC1CCCCN1CCNC(=O)CCS(=O)(=O)c1ccc(Br)cc1 (configuration not stated)	6	25*	-12	-3	1
CCN(CC(=O)NCc1cccs1)S(=O)(=O)c1ccc([N+](=O)[O-])cc1	-5	0	-7	2	7
CCOc1cc(CNCc2ccc3c(c2)OCO3)ccc1OC	-3	3	1	-3	-5
Clc1cccc(CN2CCC3CC2c2cc(N4CCCCC4)ccc23)c1 (configuration not stated)	0	10	4	0	0
O=C(Nc1ccccc1N1CCOCC1)c1cnccn1	-2	37*	4	-3	4
CC(=O)CSc1nc2ccccc2s1	0	-1	6	-2	-1
CCC1=CC(c2ccccc2)n2ncnc2N1 (configuration not stated)	-7	0	1	-3	-5
Cc1ccc(C(=O)CCC(=O)N2CCC(C(N)=O)CC2)cc1	-2	29*	9	1	5
O=S(=O)(O)c1cc(O)c2c(O)c(N=Nc3cc(Cl)ccc3O)c(S(=O)(=O)O)cc2c1	/	/	/	11*	/
COc1ccccc1OCCSc1nc2ccccc2n1CCC(=O)O	11	34*	0	2	8
Oc1ccc(CN2CCCCC2)c2cccnc12	-3	0	0	2	-10
COc1ccc(OC)c(NC2c3ncccc3C(=O)N2Cc2ccco2)c1 (configuration not stated)	9	5	8	0	-1
O=C(Cc1ccc(Cl)cc1Cl)NCc1cccnc1	1	21*	-3	3	-2
C=CCc1ccc(OCCN2CCc3ccccc3C2)c(OC)c1	5	29*	-11	3	-4
CCN(CC)S(=O)(=O)c1ccc(C)c(NC(=O)/C=C/c2cccs2)c1	10	22*	10	1	7
COc1cc(NCc2ccccc2O)c2ncccc2c1	-1	0	-2	0	1
O=c1c2c([nH]c3ccccc13)CCCC2	0	0	-5	2	-1
Cc1nn(C(C)c2nc(-c3ccccc3)no2)c(C)c1[N+](=O)[O-] (configuration not stated)	-1	33*	-9	-1	-3
